# Source: ChEMBL document CHEMBL1811814, “Synthesis and evaluation of indole, pyrazole, chromone and pyrimidine based conjugates for tumor growth inhibitory activities--development of highly efficacious cytotoxic agents” (Eur J Med Chem, 2010)
# Assays:
# Format in all cases: functional
# Parameters in all cases: scale not given: the % may be the effect or the level left
# UO-31 = test: Growth inhibition of human UO31 cells assessed tumor cell growth at 10^-5 M
# Method in brief: (§1)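 Single-dose screen at 10^-5 M across the 60 human tumor cell line panel, run to NCI standards. The value is the percent growth of each cell line in the presence of compound. Compounds active at this dose moved on to five-concentration testing (10^-4 to 10^-8 M).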
# NCI/ADR-RES = test: Growth inhibition of human NCI/ADR-RES cells assessed tumor cell growth at 10^-5 M
# Method in brief: (§2)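 NCI 60-human-tumor-cell-line panel screen. Each compound was tested at a single concentration of 10^-5 M, and percent growth of tumor cells was recorded for each cell line. Growth inhibition was expressed from these percent-growth values.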
# NCI-H23 = test: Growth inhibition of human NCI-H23 cells assessed tumor cell growth at 10^-5 M; method in brief: as §2
# DU-145 = test: Growth inhibition of human DU145 cells assessed tumor cell growth at 10^-5 M; method in brief: as §2
# UACC-62 = test: Growth inhibition of human UACC62 cells assessed tumor cell growth at 10^-5 M; method in brief: as §1
# SF-268 = test: Growth inhibition of human SF268 cells assessed tumor cell growth at 10^-5 M; method in brief: as §2
# MDA-MB-435 = test: Growth inhibition of human MDA-MB-435 cells assessed tumor cell growth at 10^-5 M; method in brief: as §2
# MDA-MB-231 = test: Growth inhibition of human MDA-MB-231 cells assessed tumor cell growth at 10^-5 M; method in brief: as §2
# SF-539 = test: Growth inhibition of human SF539 cells assessed tumor cell growth at 10^-5 M; method in brief: as §2
# HOP-92 = test: Growth inhibition of human HOP92 cells assessed tumor cell growth at 10^-5 M; method in brief: as §2
# U-251 = test: Growth inhibition of human U251 cells assessed tumor cell growth at 10^-5 M; method in brief: as §1
# SNB-19 = test: Growth inhibition of human SNB19 cells assessed tumor cell growth at 10^-5 M; method in brief: as §1
# [1] = Growth inhibition of human […] cells assessed tumor cell growth at 10^-5 M; method in brief: as §2
# OVCAR-8 = test: Growth inhibition of human OVCAR8 cells assessed tumor cell growth at 10^-5 M; method in brief: as §2
# CAKI-1 = test: Growth inhibition of human Caki1 cells assessed tumor cell growth at 10^-5 M; method in brief: as §2
# Malme-3M = test: Growth inhibition of human MALME-3M cells assessed tumor cell growth at 10^-5 M; method in brief: as §2
# COLO 205 = test: Growth inhibition of human COLO205 cells assessed tumor cell growth at 10^-5 M; method in brief: as §2
# 786-0 = test: Growth inhibition of human 786-0 cells assessed tumor cell growth at 10^-5 M; method in brief: as §2
# SK-OV-3 = test: Growth inhibition of human SKOV3 cells assessed tumor cell growth at 10^-5 M; method in brief: as §2
# HCC 2998 = test: Growth inhibition of human HCC2998 cells assessed tumor cell growth at 10^-5 M; method in brief: as §2
# T47D = test: Growth inhibition of human T47D cells assessed tumor cell growth at 10^-5 M; method in brief: as §1
# M14 = test: Growth inhibition of human M14 cells assessed tumor cell growth at 10^-5 M; method in brief: as §2
# BT-549 = test: Growth inhibition of human BT549 cells assessed tumor cell growth at 10^-5 M; method in brief: as §2
# HCT-116 = test: Growth inhibition of human HCT116 cells assessed tumor cell growth at 10^-5 M; method in brief: as §2
# KM12 = test: Growth inhibition of human KM12 cells assessed tumor cell growth at 10^-5 M; method in brief: as §2
# ACHN = test: Growth inhibition of human ACHN cells assessed tumor cell growth at 10^-5 M; method in brief: as §2
# HOP-62 = test: Growth inhibition of human HOP62 cells assessed tumor cell growth at 10^-5 M; method in brief: as §2
# SK-MEL-5 = test: Growth inhibition of human SK-MEL-5 cells assessed tumor cell growth at 10^-5 M; method in brief: as §2
# HL-60(TB) = test: Growth inhibition of human HL-60(TB) cells assessed tumor cell growth at 10^-5 M
# Method in brief: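 HL-60(TB), part of the 60-line panel, tested at a single concentration of 10^-5 M. The read-out is percent tumor cell growth relative to untreated growth.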
# SN12C = test: Growth inhibition of human SN12C cells assessed tumor cell growth at 10^-5 M; method in brief: as §2
# NCI-H460 = test: Growth inhibition of human NCI-H460 cells assessed tumor cell growth at 10^-5 M; method in brief: as §2
# CCRF-CEM = test: Growth inhibition of human CCRF-CEM cells assessed tumor cell growth at 10^-5 M; method in brief: as §2
# [2] = Growth inhibition of human Hs 578T cells assessed tumor cell growth at 10^-5 M; method in brief: as §2
# LOX IMVI = test: Growth inhibition of human LOXIMVI cells assessed tumor cell growth at 10^-5 M; method in brief: as §2
# HT-29 = test: Growth inhibition of human HT-29 cells assessed tumor cell growth at 10^-5 M; method in brief: as §2
# OVCAR-3 = test: Growth inhibition of human OVCAR3 cells assessed tumor cell growth at 10^-5 M; method in brief: as §2
# K562 = test: Growth inhibition of human K562 cells assessed tumor cell growth at 10^-5 M; method in brief: as §2
# SW-620 = test: Growth inhibition of human SW620 cells assessed tumor cell growth at 10^-5 M; method in brief: as §1
# A498 = test: Growth inhibition of human A498 cells assessed tumor cell growth at 10^-5 M; method in brief: as §2
# HCT-15 = test: Growth inhibition of human HCT15 cells assessed tumor cell growth at 10^-5 M; method in brief: as §2
# SK-MEL-2 = test: Growth inhibition of human SK-MEL-2 cells assessed tumor cell growth at 10^-5 M; method in brief: as §2
# NCI-H322M = test: Growth inhibition of human NCI-H322M cells assessed tumor cell growth at 10^-5 M; method in brief: as §2
# NCI-H522 = test: Growth inhibition of human NCI-H522 cells assessed tumor cell growth at 10^-5 M; method in brief: as §2
# OVCAR-5 = test: Growth inhibition of human OVCAR5 cells assessed tumor cell growth at 10^-5 M; method in brief: as §2
# NCI-H226 = test: Growth inhibition of human NCI-H226 cells assessed tumor cell growth at 10^-5 M; method in brief: as §2
# MDA-MB-468 = test: Growth inhibition of human MDA-MB-468 cells assessed tumor cell growth at 10^-5 M; method in brief: as §2
# MOLT-4 = test: Growth inhibition of human MOLT4 cells assessed tumor cell growth at 10^-5 M; method in brief: as §2
# RXF 393 = test: Growth inhibition of human RXF393 cells assessed tumor cell growth at 10^-5 M; method in brief: as §2
# UACC-257 = test: Growth inhibition of human UACC257 cells assessed tumor cell growth at 10^-5 M; method in brief: as §1
# A549 = test: Growth inhibition of human A549 cells assessed tumor cell growth at 10^-5 M; method in brief: as §2
# PC-3 = test: Growth inhibition of human PC3 cells assessed tumor cell growth at 10^-5 M; method in brief: as §2
# IGROV-1 = test: Growth inhibition of human IGROV1 cells assessed tumor cell growth at 10^-5 M; method in brief: as §2
# TK-10 = test: Growth inhibition of human TK10 cells assessed tumor cell growth at 10^-5 M; method in brief: as §1
smiles,measurement,setting,value
C#CCN1C(=O)/C(=C\c2cn(CC#C)c3ccccc23)c2ccccc21,Activity,UO-31,74.9%
same,Activity,NCI/ADR-RES,106%
same,Activity,NCI-H23,92%
same,Activity,DU-145,109%
same,Activity,UACC-62,78.4%
same,Activity,SF-268,95.6%
same,Activity,MDA-MB-435,114%
same,Activity,MDA-MB-231,82.7%
same,Activity,SF-539,91.5%
same,Activity,HOP-92,75.1%
same,Activity,U-251,98.4%
same,Activity,SNB-19,96.7%
same,Activity,[1],90.9%
same,Activity,OVCAR-8,95.6%
same,Activity,CAKI-1,120%
same,Activity,Malme-3M,161%
same,Activity,COLO 205,77.9%
same,Activity,786-0,109%
same,Activity,SK-OV-3,97.8%
same,Activity,HCC 2998,107%
same,Activity,T47D,96.4%
same,Activity,M14,98.6%
same,Activity,BT-549,96.7%
same,Activity,HCT-116,97.4%
same,Activity,KM12,101%
same,Activity,ACHN,92.7%
same,Activity,HOP-62,102%
same,Activity,SK-MEL-5,91%
same,Activity,HL-60(TB),101.9%
same,Activity,SN12C,89.2%
same,Activity,NCI-H460,98.6%
same,Activity,CCRF-CEM,86%
same,Activity,[2],105%
same,Activity,LOX IMVI,103%
same,Activity,HT-29,101%
same,Activity,OVCAR-3,102%
same,Activity,K562,87.4%
same,Activity,SW-620,102%
same,Activity,A498,101%
same,Activity,HCT-15,104%
same,Activity,SK-MEL-2,99.8%
same,Activity,NCI-H322M,110%
same,Activity,NCI-H522,96.6%
same,Activity,OVCAR-5,101%
same,Activity,NCI-H226,86.5%
same,Activity,MDA-MB-468,133%
same,Activity,MOLT-4,87.3%
same,Activity,RXF 393,126%
same,Activity,UACC-257,97.8%
same,Activity,A549,98.9%
same,Activity,PC-3,80%
same,Activity,IGROV-1,91.2%
same,Activity,TK-10,112%
